Data published in ChEMBL document CHEMBL1155482, “Synthesis, anticancer activity and apoptosis inducing ability of anthranilamide-PBD conjugates” (2010).
Where a name gives a salt, the structure may show the parent alone. Active and inactive are the calls of the source. The rule behind the calls is not given here.

What was measured:
KB = test: Cytotoxicity against human KB cells after 48 hrs by SRB assay; assay type: functional
Procedure, shortened: (§1)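 Sulforhodamine B assay estimating cell density from cellular protein content, run on human cancer lines of lung, breast, oral, colon, cervix, ovary and prostate origin, with GI50 values derived.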

COLO 205 = test: Cytotoxicity against human COLO205 cells after 48 hrs by SRB assay; assay type: functional; settings: COLO 205, 48 h; procedure, shortened: as §1
A2780 = test: Cytotoxicity against human A2780 cells after 48 hrs by SRB assay; assay type: functional; settings: A2780, 48 h; procedure, shortened: as §1
A-375 [1] = test: Cell cycle arrest in human A375 cells assessed as accumulation at G2/M phase at 1 uM by FACS analysis; assay type: functional
Procedure, shortened: (§2)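 A375 cells were exposed to compound for 24 h, and cell cycle distribution was measured by FACS. The sub-G1 peak (labelled G0) was scored as the apoptotic cell percentage and compared with untreated control cells.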

A-375 [2] = test: Induction of apoptosis in human A375 cells assessed as cells in dub G1 phase at 1 uM after 24 hrs by FACS analysis; assay type: functional; procedure, shortened: as §2
PC-3 = test: Cytotoxicity against human PC3 cells after 48 hrs by SRB assay; assay type: functional; settings: PC-3, 48 h; procedure, shortened: as §1
HOP-62 = test: Cytotoxicity against human HOP62 cells after 48 hrs by SRB assay; assay type: functional; settings: HOP-62, 48 h; procedure, shortened: as §1
MCF7 = test: Cytotoxicity against human MCF7 cells after 48 hrs by SRB assay; assay type: functional; settings: MCF7, 48 h; procedure, shortened: as §1
SiHa = test: Cytotoxicity against human SiHa cells after 48 hrs by SRB assay; assay type: functional; procedure, shortened: as §1
A-375 [3] = test: Cell cycle arrest in human A375 cells assessed as accumulation at S phase at 1 uM by FACS analysis; assay type: functional; procedure, shortened: as §2
A-375 [4] = test: Induction of apoptosis in human A375 cells assessed as caspase 3 activation at 1 uM after 24 hrs by fluorimetry; assay type: functional, cell-based
Procedure, shortened: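 Caspase-3 activity in treated A375 cells was measured by fluorimetry relative to untreated cells.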

A-375 [5] = test: Antitumor activity against human A375 cells assessed as cell viability at 1 uM after 24 hrs by MTT assay; assay type: functional, cell-based
[6] = Cytotoxicity against human Gurav cells after 48 hrs by SRB assay; assay type: functional; procedure, shortened: as §1
A549 = test: Cytotoxicity against human A549 cells after 48 hrs by SRB assay; assay type: functional; settings: A549, 48 h; procedure, shortened: as §1
A-375 [7] = test: Cell cycle arrest in human A375 cells assessed as accumulation at G0/G1 phase at 1 uM by FACS analysis; assay type: functional; procedure, shortened: as §2
ZR-75-1 = test: Cytotoxicity against human ZR-75-1 cells after 48 hrs by SRB assay; assay type: functional; settings: ZR-75-1, 48 h; procedure, shortened: as §1
[8] = Cytotoxicity against human DWD cells after 48 hrs by SRB assay; assay type: functional; procedure, shortened: as §1
[9] = molecular target: T1, Type II restriction enzyme BamHI (Bacillus amyloliquefaciens) (UniProt P23940); test: Inhibition of Bacillus amyloliquifaction Bam H1-mediated restriction digestion of pBR322 at 4 uM by RED 100 assay
T1 sequence (whole entry): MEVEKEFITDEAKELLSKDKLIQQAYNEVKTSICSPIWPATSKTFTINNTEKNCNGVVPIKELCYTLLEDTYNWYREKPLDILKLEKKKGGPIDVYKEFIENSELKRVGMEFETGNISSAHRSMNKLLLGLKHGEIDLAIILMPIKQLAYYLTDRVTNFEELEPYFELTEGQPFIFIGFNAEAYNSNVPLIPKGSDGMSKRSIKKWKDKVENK
Procedure, shortened: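 Restriction enzyme digestion (RED 100) of vector DNA by BamHI after exposure to compound at 2, 4, 8, 16 and 32 micromolar, with controls of vector cut without compound and uncut vector DNA.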

A-375 [10] = test: Induction of apoptosis in human A375 cells assessed as p53 protein expression at 1 uM after 24 hrs by Western blotting; assay type: functional, cell-based
Procedure, shortened: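 A375 cells were treated for 24 h, and lysates were probed for p53 by western blot with a p53-specific antibody. Untreated cells served as control and β-actin as loading control.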

| inhibition [9] | SMILES | GI50 (KB) | GI50 (COLO 205) | GI50 (A2780) | Activity (A-375 [1]) | Activity (A-375 [2]) | GI50 (PC-3) | GI50 (HOP-62) | GI50 (MCF7) | GI50 (SiHa) | Activity (A-375 [3]) | Activity (A-375 [4]) | Activity (A-375 [5]) | GI50 [6] | GI50 (A549) | Activity (A-375 [7]) | GI50 (ZR-75-1) | GI50 [8] | Activity (A-375 [10]) |
| --- | --- | --- | --- | --- | --- | --- | --- | --- | --- | --- | --- | --- | --- | --- | --- | --- | --- | --- | --- |
|  | COc1cc2c(cc1O)N=C[C@@H]1CCCN1C2=O | 170 nM | 110 nM | 140 nM | 12.19% | 2.683% | 200 nM | 150 nM | 170 nM | 170 nM | 23.08% | Active | Active | 160 nM | 160 nM | 67.67% |  |  |  |
|  | COc1cc2c(cc1OCCCCCCN1CCN(C(=O)c3ccccc3NCc3cc(OC)c(OC)c(OC)c3)CC1)N=C[C@@H]1CCCN1C2=O | 150 nM | 160 nM | 170 nM |  |  | 160 nM | 1900 nM | 140 nM | 1800 nM |  |  |  | 170 nM | 180 nM |  | 180 nM | 150 nM |  |
|  | COc1cc2c(cc1OCCCN1CCN(C(=O)c3ccccc3NCc3cc(OC)c(OC)c(OC)c3)CC1)N=C[C@@H]1CCCN1C2=O | 150 nM | 170 nM | 180 nM |  |  | 160 nM | 2100 nM | 140 nM | 170 nM |  |  |  | 170 nM | 2000 nM |  | 170 nM | 150 nM |  |
|  | COc1cc2c(cc1OCCCCCN1CCN(C(=O)c3cc(Cl)ccc3NCc3ccc4ccccc4c3)CC1)N=C[C@@H]1CCCN1C2=O | 140 nM | 29000 nM | 180 nM |  |  | 170 nM | 2000 nM | 140 nM | 1800 nM |  |  |  | 170 nM | 2000 nM |  | 180 nM | 170 nM |  |
|  | COc1cccc2c1C(=O)c1c(O)c3c(c(O)c1C2=O)C[C@@](O)(C(=O)CO)C[C@@H]3O[C@H]1C[C@H](N)[C@H](O)[C@H](C)O1 [DOXORUBICIN HYDROCHLORIDE] | 170 nM | 140 nM | 160 nM |  |  |  | 140 nM | 170 nM | 170 nM |  |  |  | 170 nM |  |  |  | 100 nM |  |
|  | COc1cc2c(cc1OCCCCCCN1CCN(C(=O)c3ccccc3NCc3ccncc3)CC1)N=C[C@@H]1CCCN1C2=O | 150 nM | 2600 nM | 190 nM |  |  | 1800 nM | 25000 nM | 150 nM | 1900 nM |  |  |  | 180 nM | 2200 nM |  | 2000 nM | 170 nM |  |
|  | O=C(c1ccccc1NCc1coc2ccccc2c1=O)N1CCNCC1 |  |  |  | 15.45% | 1.15% |  |  |  |  | 18.53% |  | Active |  |  | 68.39% |  |  |  |
| Active | COc1cc2c(cc1OCCCCCN1CCN(C(=O)c3ccccc3NCc3ccc4ccccc4c3)CC1)N=C[C@@H]1CCCN1C2=O | 130 nM | 150 nM | 140 nM | 1.97% | 7.333% | 140 nM | 1800 nM | 130 nM | 150 nM | 7.09% | Active | Active | 140 nM | 170 nM | 91.94% | 150 nM | 130 nM | Active |
|  | O=C(c1ccccc1NCc1ccc2ccccc2c1)N1CCNCC1 |  |  |  | 14.78% | 1.233% |  |  |  |  | 14.56% |  | Active |  |  | 72.22% |  |  |  |
|  | COc1cc2c(cc1OCCCCCCN1CCN(C(=O)c3ccccc3NCc3ccc4ccccc4c3)CC1)N=C[C@@H]1CCCN1C2=O | 150 nM | 180 nM | 190 nM |  |  | 150 nM | 1900 nM | 140 nM | 150 nM |  |  |  | 170 nM | 170 nM |  | 160 nM | 160 nM |  |
|  | COc1cc2c(cc1OCCCCCN1CCN(C(=O)c3ccccc3NCc3cc(OC)c(OC)c(OC)c3)CC1)N=C[C@@H]1CCCN1C2=O | 140 nM | 2200 nM | 160 nM |  |  | 140 nM | 1900 nM | 140 nM | 170 nM |  |  |  | 160 nM | 1900 nM |  | 160 nM | 140 nM |  |
|  | COc1cc2c(cc1OCCCN1CCN(C(=O)c3ccccc3NCc3ccncc3)CC1)N=C[C@@H]1CCCN1C2=O | 150 nM | 190 nM | 190 nM |  |  | 1800 nM | 2200 nM | 130 nM | 1800 nM |  |  |  | 180 nM | 2000 nM |  | 180 nM | 170 nM |  |
|  | COc1cc2c(cc1OCCCCCN1CCN(C(=O)c3ccccc3NCc3coc4ccccc4c3=O)CC1)N=C[C@@H]1CCCN1C2=O | 150 nM | 2400 nM | 180 nM | 6.68% | 3.483% | 140 nM | 1800 nM | 140 nM | 130 nM | 13.34% | Active | Active | 170 nM | 160 nM | 81.9% | 160 nM | 160 nM |  |
|  | COc1cc2c(cc1OCCCCCN1CCN(C(=O)c3ccccc3NCc3ccncc3)CC1)N=C[C@@H]1CCCN1C2=O | 150 nM | 25000 nM | 170 nM |  |  | 170 nM | 2300 nM | 160 nM | 1800 nM |  |  |  | 170 nM | 2000 nM |  | 2000 nM | 150 nM |  |
|  | COc1cc2c(cc1OCCCCCN1CCN(C(=O)c3cc(Cl)ccc3NCc3coc4ccccc4c3=O)CC1)N=C[C@@H]1CCCN1C2=O | 160 nM | 2300 nM | 180 nM |  |  | 160 nM | 1800 nM | 150 nM | 160 nM |  |  |  | 170 nM | 170 nM |  | 160 nM | 170 nM |  |
|  | COc1cc2c(cc1OCCCN1CCN(C(=O)c3ccccc3NCc3ccc4ccccc4c3)CC1)N=C[C@@H]1CCCN1C2=O | 150 nM | 180 nM | 170 nM | 6.32% | 5.486% | 140 nM | 1700 nM | 140 nM | 160 nM | 6.32% | Active | Active | 170 nM | 170 nM | 83.66% | 150 nM | 140 nM |  |
